Screens deposited in PubChem by several laboratories.
M18AAP inhibitor: blocks P. falciparum M18 aspartyl aminopeptidase; AID 1822; recombinant PfM18AAP, H-Glu-NHMec fluorogenic cleavage; 1.2% of 290,000 active; inhibition, % at 7.35 µM;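 active = inhibition above the campaign mean inhibition over all tested compounds plus 3 SD, cut at about 28% in these data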
PfGluPho inh: PfG6PD (Plasmodium falciparum) enzyme inhibition. PfGluPho enzyme, NADPH resazurin-diaphorase fluorescence. inhibition, % at 20 µM. 0.78% of 350,000 active. AID 504690;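 active = inhibition reaching at least a set limit at 20 µM in the primary screen, cut at about 59% in these data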
HKDC1 inhibitor: inhibitors of human hexokinase HKDC1. inhibition, % at 20 µM. 0.16% of 340,000 active. AID 493160. recombinant HKDC1, G6PDH/diaphorase resazurin coupled fluorescence;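 active = inhibition above about 35% when tested at 20 µM, limit read from the data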
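Material – in-house recombinant HK5 (HKDC1) enzyme · Quantity – HKDC1 at 5 µg/mL · Buffer or medium – pH 8.0 Tris buffer with 10 mM MgCl2 · Reagent – glucose with 1 mM ATP · Dosing – single 20 µM dose · Times – reaction time 90 min, room temperature, protected from light · Technique – resorufin fluorescence at 613 nm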
A3G deaminase: inhibitors of human APOBEC3G DNA deaminase; Q9HC16; recombinant A3G, ssDNA deamination FAM/TAMRA fluorescence; inhibition, % at 20 µM; 0.28% of 330,000 active;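 active = inhibition of at least 40% at 20 µM, with no more than 30% in the related APOBEC3A deaminase screen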
Target sequence (Q9HC16 whole entry, looked up): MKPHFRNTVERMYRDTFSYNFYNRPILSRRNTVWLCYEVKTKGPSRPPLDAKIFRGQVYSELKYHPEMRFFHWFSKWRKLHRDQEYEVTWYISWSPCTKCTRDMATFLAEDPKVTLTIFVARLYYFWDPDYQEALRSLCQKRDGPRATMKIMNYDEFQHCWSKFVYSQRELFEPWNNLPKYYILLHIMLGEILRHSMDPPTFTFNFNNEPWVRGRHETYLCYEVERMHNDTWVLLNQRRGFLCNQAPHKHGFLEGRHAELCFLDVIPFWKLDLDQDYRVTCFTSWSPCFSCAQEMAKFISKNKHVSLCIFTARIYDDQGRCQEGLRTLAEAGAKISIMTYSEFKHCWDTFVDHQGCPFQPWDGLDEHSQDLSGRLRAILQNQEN
APOBEC3A inh: inhibitors of human APOBEC3A DNA deaminase; P31941; recombinant A3A, FAM/TAMRA ssDNA deamination fluorescence; inhibition, % at 20 µM; 0.41% of 330,000 active; AID 493011;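 active = at least 40% inhibition at 20 µM here, with at most 30% in a related deaminase screen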
Target sequence (P31941 whole entry, looked up): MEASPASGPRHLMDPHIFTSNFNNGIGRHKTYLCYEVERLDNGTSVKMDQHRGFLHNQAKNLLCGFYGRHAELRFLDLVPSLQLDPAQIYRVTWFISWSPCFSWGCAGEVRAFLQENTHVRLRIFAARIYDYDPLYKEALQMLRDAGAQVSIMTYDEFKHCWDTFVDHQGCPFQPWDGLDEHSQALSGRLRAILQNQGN
SUMO HTRF inh: inhibitors of human SUMOylation (UBC9); P63279; HTRF SUMOylation assay, SAE1/SAE2 + UBC9, in vitro; inhibition, % at 35 µM; 0.36% of 290,000 active; AID 2006; in the data active = inhibition above about 50%, passing the limit was not always enough
A number is an active result; i = inactive; nt = no result shown. Hits are enriched below; roughly 2.4% of the tested compounds scored in any of these assays.

SMILES	M18AAP inhibitor	PfGluPho inh	HKDC1 inhibitor	A3G deaminase	APOBEC3A inh	SUMO HTRF inh
O=C(O)c1cc(S(=O)(=O)Nc2ccc3oc(=O)sc3c2)ccc1O	51	i	i	i	i	i
COc1ccc(OC)c(C2CC(=O)N3CN(c4cccc(Cl)c4C)CSC3=C2C#N)c1 (stereo not given)	38	83	i	i	i	i
Cc1cc(C)c(-c2cc(NC(=O)COC(=O)c3ccc(C#N)cc3)n(-c3ccccc3)n2)cc1C	i	i	i	i	i	i
Cc1cc(C)nc(SCc2cn3cc(Cl)ccc3n2)n1	i	i	i	i	i	i
COc1ccc(C(=O)COC(=O)CCc2ccccc2)cc1	29.6	i	i	i	i	i
COc1ccc(-c2cn3c(C)c(C(=O)Nc4cccc(C)n4)sc3n2)cc1	i	62	i	i	i	i
O=C(COC(=O)/C=C/c1ccco1)NCc1ccccc1Cl	i	i	i	i	i	i
O=S(=O)(Nc1ccc(Cl)cc1NS(=O)(=O)c1ccccc1)c1ccccc1	nt	i	i	nt	nt	nt
COc1cc(/C=N/Nc2cc(C)nc(NS(=O)(=O)c3ccc(C)cc3)n2)ccc1O	30	i	i	nt	nt	i
Nc1cc(N)nc(SCC(=O)NNC(=O)c2ccc(Cl)cc2)n1	i	i	i	i	i	i
CC(C)C(=O)NC(c1ccc(Cl)cc1Cl)c1ccc2cccnc2c1O (stereo not given)	i	i	i	i	i	77
COc1ccc2nc(NNC(=O)COc3ccccc3)sc2c1	38.3	i	i	i	i	i
CCN(CC)Cc1c(O)ccc2c(=O)c(Oc3ccccc3OC)coc12	i	i	i	i	i	52
COc1cc(NC(=O)CS(=O)(=O)c2ccccc2)cc(OC)c1OC	i	i	i	i	i	i
Cc1ccc2c(Cl)cc(Cl)c(OCC(=O)NCc3ccco3)c2n1	i	nt	nt	nt	nt	54
Oc1c(Br)cc(Br)cc1/C=N/NC(=S)N[C@H]1CC2C=CC1C2 (stereo not given in full)	i	i	i	i	i	58
COc1ccc2oc(=O)c(C(=O)NCc3ccco3)cc2c1	i	i	i	i	i	51.8
Cc1cccc(NC(=O)NNC(=O)c2cc3ccccc3cc2O)c1C	i	i	i	i	i	i
COc1ccccc1Cn1c(C(C)C)nc2ccccc21	i	i	i	i	i	i
Cc1cc(C)cc(N2C(=O)c3nccnc3C2=O)c1	i	i	i	i	i	i
CC(C)NC(=O)N(C)C[C@H]1Oc2cc(Br)ccc2S(=O)(=O)N([C@H](C)CO)C[C@H]1C	nt	i	nt	nt	nt	nt
CCOc1cc(C2/C(=C(\O)c3cc(C)ccc3C)C(=O)C(=O)N2CCN(C)C)ccc1O (stereo not given)	i	i	i	i	i	i
Cc1cc(/C=C2\C(=O)NN(c3ccccc3)C2=O)c(C)n1-c1ccccc1O	i	i	i	i	i	60
NNc1nc2c(F)cccc2s1	30	i	i	i	i	i
O=C(Nc1nnc(-c2ccccc2SCc2ccccc2F)s1)Nc1ccccc1F	i	i	i	i	i	52.4
SMILES	M18AAP inhibitor	PfGluPho inh	HKDC1 inhibitor	A3G deaminase	APOBEC3A inh	SUMO HTRF inh
CCOC(=O)CNC(=O)CSc1nc(-c2ccccc2)ns1	28	i	i	i	i	i
O=C(c1ccc(Sc2ccccc2)c([N+](=O)[O-])c1)N1CCOCC1	i	i	i	i	i	i
O=C(CSc1nnc(CNC(=O)c2ccc(F)cc2)o1)Nc1nccs1	29.9	i	i	i	i	i
CCN(CC)c1ccc2cc(C=O)c(=O)oc2c1	i	i	i	i	i	i
Cc1cc(C)n(-c2ccc(C(=O)Nc3ccccc3N3CCOCC3)cc2)n1	i	i	i	i	i	i
COc1ccccc1CNCC(=O)NCc1ccc(C)cc1	i	i	i	i	i	i
O=C(OCc1cc(=O)n2c(n1)sc1ccccc12)c1ccc2c(=O)n3c(nc2c1)CCC3	nt	i	i	i	i	i
Cc1nc2cc(C(=O)O)ccc2s1	30	i	i	i	i	i
O=c1[nH][nH]c(-c2ccccc2O)c1C(C[N+](=O)[O-])c1cccc(Cl)c1 (stereo not given)	30	i	i	i	i	i
CCCCN(CCCC)C(=O)C1CC=CCC1C(=O)O (stereo not given)	i	i	i	i	i	i
CCc1ccccc1N1CCN(S(=O)(=O)c2cc(OC)ccc2OC)CC1	i	i	i	i	i	i
Cc1occc1C(=O)Nc1sc2c(c1C(N)=O)CCCCC2	28.7	i	i	i	i	i
CC(C)c1ccccc1NC(=O)CCc1nc2ccccc2s1	30	i	i	i	i	i
CCN1C(=O)c2cccc3c(S(=O)(=O)N(C(=O)c4cccnc4)c4ccc(OC)cc4)ccc1c23	i	i	i	i	i	i
S=C(Nc1ccc2c(c1)OCO2)Nc1ccc2c(c1)OCO2	i	i	i	i	i	i
Nc1nc(-c2ccccc2)nn1C(=O)c1ccco1	i	i	i	i	i	i
O=S1(=O)c2ccc(Br)cc2N2CCC[C@@H]2CN1C1CC1	nt	i	i	nt	nt	nt
O=c1[nH]c(SCc2nc3ccccc3c(=O)n2-c2ccccc2)nc2ccccc12	i	i	i	i	i	i
Clc1nc(NCCN2CCOCC2)nc(NCc2ccccc2)n1	i	i	i	i	i	i
CCOC(=O)c1c(N2C(=O)C=CC2=O)sc(C)c1C	i	66.9	i	i	i	i
Cc1cccc(C)c1OCC(=O)N=Nc1c(O)[nH]c2ccc(Br)cc12	i	i	i	i	i	59
Cc1ccc(-n2c(C)n[nH]c2=S)cc1C	i	i	i	i	i	i
Nc1ccc(N)c(C(=O)O)c1	nt	71	36	i	i	nt
CCOC(=O)C1CCCN(C(=O)/C(=C/c2ccco2)NC(=O)c2ccccc2)C1 (stereo not given)	29.9	i	i	i	i	i
COc1ccc(Br)cc1C1CC(=O)N2CN(Cc3ccccc3)CSC2=C1C#N (stereo not given)	i	71	i	i	i	i
SMILES	M18AAP inhibitor	PfGluPho inh	HKDC1 inhibitor	A3G deaminase	APOBEC3A inh	SUMO HTRF inh
CCOC(=O)C1=C(O)c2ccccc2C(=O)/C1=C\c1ccc(CC)cc1	i	93.8	59.3	nt	nt	i
COc1ccc(NS(=O)(=O)c2ccc(O)c(NC(=O)c3cc4c(C)nn(-c5ccc(F)cc5)c4s3)c2)cc1	i	i	i	i	i	82
COc1ccc(-c2cc(C(=O)N3CCN(c4ccccc4O)CC3)c3ccccc3n2)cc1OC	31	i	i	i	i	i
O=c1[nH]cc(C(F)(F)F)cc1NS(=O)(=O)c1ccc([N+](=O)[O-])cc1	i	i	i	i	i	i
CCCCCCC#Cc1cncc(C(=O)NNC(=O)Nc2cc(Cl)cc(Cl)c2)c1	i	i	i	i	i	62.4
Cc1ccc(C2CC(=O)N3CN(Cc4ccco4)CSC3=C2C#N)cc1 (stereo not given)	30.9	i	i	i	i	i
Cc1cc(Cl)ccc1OCC(=O)n1cc(C(=O)c2cc(Cl)ccc2O)cn1	30	nt	nt	i	i	i
Cc1ccc(NC(=S)N2CCC(c3ccc(C)cc3)C2)cc1 (stereo not given)	39	i	i	i	i	i
CNc1nc2c3ccccc3n(C(C)=O)c2s1	i	i	i	i	i	i
